Calls of active or inactive are those of the source. No cut-off for these calls is given here.
How the values were obtained:
[1] = target: Vascular endothelial growth factor receptor 3 (Homo sapiens, UniProt P35916); assay: Inhibition of Flt4 (unknown origin) after 20 mins by scintillation counting
How it was run: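 Radiometric filter-plate kinase assay for Flt-1, Flt-4 and PDGFR-α. Buffer: 20 mM Tris-HCl pH 7.4, 3 mM MnCl2, 3 mM MgCl2, 50 μg/mL poly GluTyr, 100 mM NaCl, Na3VO4, DTT, 0.5% BSA. Kinase (55 ng) plus compound in 2% DMSO buffer; reaction started with 4 μM ATP/32P-ATP solution. Ran 20 min at room temperature, stopped with 30% TCA, washed with 15% TCA, scintillation counted.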

[2] = target: Vascular endothelial growth factor receptor 2 (Homo sapiens, UniProt P35968)
[3] = target: Platelet-derived growth factor receptor beta (Homo sapiens, UniProt P09619); assay: Inhibition of PDGFR-beta (unknown origin) after 20 mins by scintillation counting
Platelet-derived growth factor receptor beta, sequence (P09619 whole entry): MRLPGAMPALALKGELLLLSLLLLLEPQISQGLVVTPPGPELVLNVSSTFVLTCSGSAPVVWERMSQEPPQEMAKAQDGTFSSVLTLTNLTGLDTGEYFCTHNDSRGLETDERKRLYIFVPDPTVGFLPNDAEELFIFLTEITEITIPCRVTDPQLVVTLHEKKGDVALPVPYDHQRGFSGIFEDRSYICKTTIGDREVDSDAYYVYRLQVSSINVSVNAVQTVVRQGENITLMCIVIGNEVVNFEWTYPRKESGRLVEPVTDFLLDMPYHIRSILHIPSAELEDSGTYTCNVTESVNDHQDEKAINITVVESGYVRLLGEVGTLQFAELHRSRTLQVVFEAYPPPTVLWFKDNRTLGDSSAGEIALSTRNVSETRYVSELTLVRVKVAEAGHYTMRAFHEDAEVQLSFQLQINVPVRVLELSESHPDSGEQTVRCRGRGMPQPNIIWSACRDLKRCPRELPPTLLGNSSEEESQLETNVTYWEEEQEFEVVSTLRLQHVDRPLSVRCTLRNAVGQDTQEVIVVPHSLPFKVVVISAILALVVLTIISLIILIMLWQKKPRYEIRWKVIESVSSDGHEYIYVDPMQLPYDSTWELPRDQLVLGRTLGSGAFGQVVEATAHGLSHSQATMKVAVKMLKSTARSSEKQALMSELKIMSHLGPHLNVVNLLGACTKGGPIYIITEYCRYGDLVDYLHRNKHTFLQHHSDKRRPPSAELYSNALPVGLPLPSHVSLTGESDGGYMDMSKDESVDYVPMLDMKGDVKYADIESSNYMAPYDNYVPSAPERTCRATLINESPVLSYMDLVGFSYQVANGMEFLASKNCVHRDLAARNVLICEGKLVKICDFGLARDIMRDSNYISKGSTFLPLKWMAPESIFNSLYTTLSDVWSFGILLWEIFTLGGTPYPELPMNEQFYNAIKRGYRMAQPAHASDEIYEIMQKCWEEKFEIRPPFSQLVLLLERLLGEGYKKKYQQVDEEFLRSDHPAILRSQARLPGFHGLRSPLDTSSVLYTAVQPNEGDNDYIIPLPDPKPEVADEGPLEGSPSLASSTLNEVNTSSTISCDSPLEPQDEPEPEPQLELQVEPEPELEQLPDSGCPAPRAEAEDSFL

[4] = target: Fibroblast growth factor receptor (Homo sapiens, UniProt P22607+P11362+P22455+P21802); assay: Inhibition of FGFR (unknown origin) after 20 mins by scintillation counting; format: protein assay
[5] = target: T1, Vascular endothelial growth factor receptor 1 (Homo sapiens, UniProt P17948); assay: Inhibition of ligand-induced phosphorylation of Flt-1 (unknown origin) overexpressed in NIH-3T3 cells at 10 uM after 2 hrs by immunoblotting; format: cell-based; conditions: NIH3T3
T1 sequence (P17948 whole entry): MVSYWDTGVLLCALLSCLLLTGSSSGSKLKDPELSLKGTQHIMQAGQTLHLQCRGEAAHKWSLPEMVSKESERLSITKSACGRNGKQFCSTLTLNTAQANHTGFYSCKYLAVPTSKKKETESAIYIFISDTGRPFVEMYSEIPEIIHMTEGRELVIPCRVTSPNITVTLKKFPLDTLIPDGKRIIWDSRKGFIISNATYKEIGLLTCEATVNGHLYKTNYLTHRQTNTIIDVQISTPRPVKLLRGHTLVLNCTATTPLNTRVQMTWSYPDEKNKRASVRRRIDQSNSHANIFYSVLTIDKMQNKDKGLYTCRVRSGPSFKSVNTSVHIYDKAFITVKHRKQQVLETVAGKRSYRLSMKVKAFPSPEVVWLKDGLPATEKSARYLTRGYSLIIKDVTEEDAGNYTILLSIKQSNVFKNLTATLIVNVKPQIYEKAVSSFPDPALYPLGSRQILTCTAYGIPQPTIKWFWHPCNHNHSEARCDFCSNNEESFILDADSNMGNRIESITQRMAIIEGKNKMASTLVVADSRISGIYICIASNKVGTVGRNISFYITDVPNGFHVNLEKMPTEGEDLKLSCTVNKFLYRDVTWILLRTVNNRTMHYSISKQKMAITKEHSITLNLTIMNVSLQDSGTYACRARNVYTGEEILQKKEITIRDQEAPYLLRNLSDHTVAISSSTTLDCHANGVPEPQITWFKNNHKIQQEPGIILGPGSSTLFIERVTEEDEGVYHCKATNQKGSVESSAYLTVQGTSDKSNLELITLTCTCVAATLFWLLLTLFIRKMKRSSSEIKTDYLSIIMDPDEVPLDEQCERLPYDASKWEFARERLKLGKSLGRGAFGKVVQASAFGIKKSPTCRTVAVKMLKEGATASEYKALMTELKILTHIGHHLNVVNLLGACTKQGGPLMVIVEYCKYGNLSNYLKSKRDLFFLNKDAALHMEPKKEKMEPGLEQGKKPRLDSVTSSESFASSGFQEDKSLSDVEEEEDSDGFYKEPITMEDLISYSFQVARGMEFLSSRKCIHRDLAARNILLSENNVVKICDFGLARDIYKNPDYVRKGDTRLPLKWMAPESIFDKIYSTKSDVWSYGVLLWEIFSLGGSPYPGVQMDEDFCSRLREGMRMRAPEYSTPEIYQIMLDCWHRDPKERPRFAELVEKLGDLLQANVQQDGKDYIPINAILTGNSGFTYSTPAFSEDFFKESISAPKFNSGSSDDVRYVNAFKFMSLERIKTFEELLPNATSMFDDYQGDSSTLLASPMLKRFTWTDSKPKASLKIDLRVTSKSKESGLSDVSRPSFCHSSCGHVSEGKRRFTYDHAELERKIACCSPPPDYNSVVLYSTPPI
How it was run: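 Subconfluent NIH3T3-Flt-1 cells were serum-starved 16 h, exposed to samples for 2 h, then stimulated 5 min with 50 ng/mL recombinant human VEGF-A. Cells were lysed in HEPES/Triton buffer containing Na3VO4, PMSF and aprotinin. Lysates were immunoblotted with anti-phosphotyrosine, anti-Flt-1 and anti-actin antibodies.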

NIH3T3 [6] = assay: Cytotoxicity against mouse NIH/3T3 cells overexpressing Flt-1 (unknown origin) at 10 uM after 2 hrs; format: cell-based; conditions: nih3t3, 2 h
[7] = target: Platelet-derived growth factor receptor alpha (Homo sapiens, UniProt P16234); assay: Inhibition of PDGFR-alpha (unknown origin) after 20 mins by scintillation counting
NIH3T3 [8] = assay: Cytotoxicity against mouse NIH/3T3 cells overexpressing KDR (unknown origin) after 48 hrs; format: cell-based; conditions: nih3t3, 48 h
How it was run: (§1)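 MTT viability assay: NIH3T3-Flt-1 or NIH3T3-KDR cells, grown in DMEM with 10% FCS, glutamine and 200 μg/mL G418, were seeded at 3 × 10^3 cells/well with or without test samples and incubated 2 days. MTT was then added for 2 h, formazan dissolved overnight in 10% SDS, and absorbance read at 570 nm.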

NIH3T3 [9] = assay: Cytotoxicity against mouse NIH/3T3 cells overexpressing Flt-1 (unknown origin) after 48 hrs; format: cell-based; conditions: nih3t3, 48 h; how it was run: as §1
[10] = target: T1, Vascular endothelial growth factor receptor 1; assay: Inhibition of GST-Flt1 kinase domain (unknown origin) expressed in baculovirus infected Sf9 cells after 20 mins by scintillation counting
[11] = target: Epidermal growth factor receptor (Homo sapiens, UniProt P00533); assay: Inhibition of EGFR (unknown origin) after 20 mins by scintillation counting
Epidermal growth factor receptor, sequence (P00533 whole entry): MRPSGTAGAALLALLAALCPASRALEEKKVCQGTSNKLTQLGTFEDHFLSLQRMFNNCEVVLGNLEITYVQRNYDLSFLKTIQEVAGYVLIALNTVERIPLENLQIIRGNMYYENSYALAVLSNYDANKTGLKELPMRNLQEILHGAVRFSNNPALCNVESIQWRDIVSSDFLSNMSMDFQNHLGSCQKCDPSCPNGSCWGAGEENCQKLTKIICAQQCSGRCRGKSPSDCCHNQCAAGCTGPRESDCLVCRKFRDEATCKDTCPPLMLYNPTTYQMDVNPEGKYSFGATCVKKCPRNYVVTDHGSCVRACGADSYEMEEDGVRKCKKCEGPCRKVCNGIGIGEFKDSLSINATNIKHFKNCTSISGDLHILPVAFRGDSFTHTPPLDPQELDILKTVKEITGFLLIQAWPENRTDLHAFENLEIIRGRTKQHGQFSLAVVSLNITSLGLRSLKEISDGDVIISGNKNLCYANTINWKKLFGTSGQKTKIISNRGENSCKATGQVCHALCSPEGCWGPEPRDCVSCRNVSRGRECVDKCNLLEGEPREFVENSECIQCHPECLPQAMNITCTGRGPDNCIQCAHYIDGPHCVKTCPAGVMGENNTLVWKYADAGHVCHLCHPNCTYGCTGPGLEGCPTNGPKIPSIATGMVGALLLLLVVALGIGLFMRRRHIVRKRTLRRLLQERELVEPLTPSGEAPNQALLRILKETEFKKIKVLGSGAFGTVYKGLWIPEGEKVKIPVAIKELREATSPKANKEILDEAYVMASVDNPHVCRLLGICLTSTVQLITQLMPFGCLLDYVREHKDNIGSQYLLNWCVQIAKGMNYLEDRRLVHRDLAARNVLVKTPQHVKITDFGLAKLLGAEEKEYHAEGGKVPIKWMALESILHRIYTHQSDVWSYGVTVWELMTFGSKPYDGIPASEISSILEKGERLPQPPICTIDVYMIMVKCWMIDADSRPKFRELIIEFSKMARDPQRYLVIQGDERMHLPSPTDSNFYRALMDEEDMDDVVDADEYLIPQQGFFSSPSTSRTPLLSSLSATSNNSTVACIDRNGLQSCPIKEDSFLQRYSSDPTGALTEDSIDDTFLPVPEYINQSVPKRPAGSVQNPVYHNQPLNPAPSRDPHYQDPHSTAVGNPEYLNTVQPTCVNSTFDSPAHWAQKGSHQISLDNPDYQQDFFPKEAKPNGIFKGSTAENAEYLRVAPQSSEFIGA

Vascular endothelial growth factor receptor 3, sequence (P35916 whole entry): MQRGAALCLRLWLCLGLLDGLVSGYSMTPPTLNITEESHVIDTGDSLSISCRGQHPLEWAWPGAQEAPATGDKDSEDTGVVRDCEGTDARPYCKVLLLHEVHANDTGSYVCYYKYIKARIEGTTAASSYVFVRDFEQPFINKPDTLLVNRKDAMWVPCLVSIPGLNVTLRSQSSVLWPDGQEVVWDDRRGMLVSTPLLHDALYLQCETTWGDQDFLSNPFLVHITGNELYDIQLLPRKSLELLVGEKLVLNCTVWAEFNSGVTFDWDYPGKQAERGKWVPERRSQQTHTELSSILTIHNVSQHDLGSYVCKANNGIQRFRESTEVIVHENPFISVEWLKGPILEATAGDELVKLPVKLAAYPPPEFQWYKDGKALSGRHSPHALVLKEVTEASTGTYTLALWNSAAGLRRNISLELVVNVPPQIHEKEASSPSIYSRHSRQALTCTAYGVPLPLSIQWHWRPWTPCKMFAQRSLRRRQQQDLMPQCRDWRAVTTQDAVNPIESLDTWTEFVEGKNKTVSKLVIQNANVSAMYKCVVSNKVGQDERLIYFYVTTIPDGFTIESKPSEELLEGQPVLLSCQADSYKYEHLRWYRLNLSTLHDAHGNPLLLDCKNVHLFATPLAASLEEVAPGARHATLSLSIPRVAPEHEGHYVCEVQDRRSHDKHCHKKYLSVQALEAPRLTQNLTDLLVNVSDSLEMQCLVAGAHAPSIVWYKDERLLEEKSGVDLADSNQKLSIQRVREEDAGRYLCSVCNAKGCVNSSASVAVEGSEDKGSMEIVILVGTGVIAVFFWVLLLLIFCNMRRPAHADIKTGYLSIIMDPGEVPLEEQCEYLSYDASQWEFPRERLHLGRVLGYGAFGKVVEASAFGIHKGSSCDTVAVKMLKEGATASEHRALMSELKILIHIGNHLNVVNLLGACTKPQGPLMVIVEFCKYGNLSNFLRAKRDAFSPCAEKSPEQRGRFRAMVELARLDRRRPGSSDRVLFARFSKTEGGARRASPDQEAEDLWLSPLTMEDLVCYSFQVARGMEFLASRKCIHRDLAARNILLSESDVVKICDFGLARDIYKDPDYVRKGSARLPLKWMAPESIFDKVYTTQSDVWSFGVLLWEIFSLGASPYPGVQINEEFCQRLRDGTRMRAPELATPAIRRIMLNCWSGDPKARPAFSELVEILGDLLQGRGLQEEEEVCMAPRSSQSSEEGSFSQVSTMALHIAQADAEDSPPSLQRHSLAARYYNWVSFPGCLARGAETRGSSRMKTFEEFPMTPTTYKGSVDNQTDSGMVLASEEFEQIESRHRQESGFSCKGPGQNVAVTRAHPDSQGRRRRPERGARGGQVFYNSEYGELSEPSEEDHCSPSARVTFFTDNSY

Cc1cc(C)c(/C=C2\C(=O)Nc3ccccc32)[nH]1 [SEMAXANIB]
IC50 [1]: 500 nM

NC(=O)C1=C(N)C(=O)C=C(Nc2ccccc2O)C1=O [VEGFRECINE]
IC50 [2]: 11 nM
IC50 [3]: 480 nM
IC50 [4]: 730 nM
Activity [5]: Active
Activity (NIH3T3 [6]): Non-toxic
IC50 [7]: 3200 nM
Activity (NIH3T3 [8]): 12 µM
IC50 [1]: 1.8 nM
Activity (NIH3T3 [9]): 3 µM
IC50 [10]: 18 nM
IC50 [11]: 2600 nM

Reference: ChEMBL document CHEMBL2331471, “Vegfrecine, an inhibitor of VEGF receptor tyrosine kinases isolated from the culture broth of Streptomyces sp” (J Nat Prod, 2013)
